Screening results (PubChem)
Rows were chosen to be rich in hits. Some 4.3% of all compounds tested hit in one or more screens of this group.
Rin1-Abl PPI inh: blocks binding of human Rin1 to Abl; P00519+Q13671; inhibition, % at 7.35 µM; 360,000 compounds, 0.4% hits; TR-FRET Rin1/Abl binding, biochemical; AID 588664; in the data active = inhibition above about 5%, passing the limit was not always enough
ALR inh: inhibitors of human sulfhydryl oxidase ALR | P55789 | 290,000 compounds, 3.8% hits | purified ALR, DTT oxidation, H2O2 HRP-luminol luminescence | inhibition, % (no concentration beside the values) | AID 485317;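 active = mean replicate inhibition above about 79%, with every replicate also reaching it, limit read from the data; inconclusive = only one of the two criteria met; inactive = mean below limit and not every replicate reaching it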
Target sequence (P55789 whole entry, looked up): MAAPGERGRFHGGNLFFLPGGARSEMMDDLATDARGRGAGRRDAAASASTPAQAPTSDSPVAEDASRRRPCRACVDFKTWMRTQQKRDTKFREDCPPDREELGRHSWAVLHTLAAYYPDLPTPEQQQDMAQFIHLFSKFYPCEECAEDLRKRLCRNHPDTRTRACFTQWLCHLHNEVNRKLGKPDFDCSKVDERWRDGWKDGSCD
PREPL inh: human PREPL enzyme inhibition. inhibition, % at 5.96 µM. Q4J6C6. 320,000 compounds, 0.68% hits. recombinant PREPL, fluorescence polarization activity-based probe; in the data active = inhibition above about 43%;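 also: 0% = enzyme with DMSO and 100% = wells lacking enzyme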
SUMO HTRF inh: SUMOylation inhibition | P63279 | inhibition, % at 35 µM | 290,000 compounds, 0.36% hits | AID 2006 | HTRF SUMOylation assay, SAE1/SAE2 + UBC9, in vitro; in the data active = inhibition above about 50%, passing the limit was not always enough; inconclusive = no clear call, values can overlap the other calls
RBBP9 inh: inhibitors of human serine hydrolase RBBP9. inhibition, % at 7.94 µM. AID 1515. 220,000 compounds, 0.2% hits. recombinant RBBP9, FP-Rh probe fluorescence polarization;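 active = inhibition above the campaign mean of all tested compounds plus 3 SD, cut at about 14% in these data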;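 also: plate controls were DMSO wells with RBBP9 for no effect and wells lacking RBBP9 protein for full effect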
Target sequence (O75884 whole entry, looked up): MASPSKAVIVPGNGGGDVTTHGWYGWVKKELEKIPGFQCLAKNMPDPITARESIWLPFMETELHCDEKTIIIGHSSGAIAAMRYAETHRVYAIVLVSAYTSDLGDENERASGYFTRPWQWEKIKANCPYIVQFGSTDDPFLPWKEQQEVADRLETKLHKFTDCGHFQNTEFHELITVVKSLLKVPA
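Material: RBBP9 protein. Amount: RBBP9 at 2.5 µM in dispensed solution, before mixing. Schedule: 30 min then 45 min, 25 °C. Medium: Tris buffer pH 8.0, NaCl, Pluronic. Measured by: fluorescence polarization. Measure: percent inhibition from mP, scaled between DMSO and no-protein wells. Replication: one well per compound.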
UBC13 polyUb: blocks human UBC13 polyubiquitin chain formation. P61088. TR-FRET. inhibition, % at 20 µM. 330,000 compounds, 0.47% hits. AID 485273; in the data active = inhibition above about 45%, passing the limit was not always enough; inconclusive = no clear call, values can overlap the other calls
Target sequence (P61088 whole entry, looked up): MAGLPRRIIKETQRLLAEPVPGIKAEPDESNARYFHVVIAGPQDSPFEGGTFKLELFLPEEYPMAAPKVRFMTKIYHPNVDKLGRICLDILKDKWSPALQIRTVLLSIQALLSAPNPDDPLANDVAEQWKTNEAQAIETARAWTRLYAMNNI
Starred values were filed as active, the others as inactive; ? = inconclusive; / = no result shown.

SMILES | Rin1-Abl PPI inh | ALR inh | PREPL inh | SUMO HTRF inh | RBBP9 inh | UBC13 polyUb
Cc1ccc2nc(SCC(=O)N/N=C/c3ccc(C(=O)O)cc3)cc(C)c2c1 | 0 | 98* | -1 | 13 | / | -2
COc1ccc([N+](=O)[O-])cc1COc1cc(C)cc2oc(=O)cc(-c3ccccc3)c12 | 3 | -2 | 12 | 10 | -3 | -2
COc1cccc(/C=N/n2c(C3CCCCC3)n[nH]c2=S)c1OC | 4 | -5 | -9 | 12 | / | 1
Cc1nc2ccc(Br)cn2c1NC(C)(C)C | 4 | 95* | 6 | 0 | -5 | -9
O=CNC1CCCc2c1[nH]c1ccc(Cl)cc21 (centres undefined) | -2 | 31 | 17 | -7 | -11 | -3
S=C(NCC1CCCO1)NC1CCCC1 (centres undefined) | 6 | -3 | 1 | 17 | 5 | 9
Cc1ccn2c(=O)c(NC(=O)c3ccc4c(c3)OCO4)c(C)nc2c1 | 0 | / | / | / | / | /
COc1ccc(CNC(=O)Nc2ccc3c(c2)N(C)C(=O)CS3)cc1 | 3 | -6 | 12 | -6 | -4 | -6
Cc1ccc(C(=O)NC(=S)NNC(=O)c2ccccc2[N+](=O)[O-])cc1 | 1 | 99* | -8 | 11 | -6 | -9
O=C(O)c1ccc2c(c1)C1C=CCC1C(c1ccncc1)N2 (centres undefined) | -2 | -17 | 0 | 48 | -4 | -24
O=C(CCc1nnc2ccc(N3CCOCC3)nn12)Nc1ccc(F)cc1F | -1 | -3 | -1 | 6 | / | -2
COc1ccccc1NC(=O)CSc1nc(O)cc(=O)n1-c1ccccc1OC | -1 | 3 | 7 | 19 | -13 | -12
S=C(NCCCc1ccccc1)Nc1ccccc1 | -4 | 19 | / | 3 | / | 9
CC(O)c1nc2ccccc2n1CCCc1ccccc1 (centres undefined) | 1 | -1 | 0 | 18 | / | -2
CCOc1ccccc1Nc1nc(-c2sc(NC(=O)c3ccccc3)nc2C)cs1 | / | 2 | 11 | 22 | -6 | 69*
O=C(COc1ccccc1Cl)Nc1ccc(N2CCCC2)cc1 | 2 | -13 | 11 | 0 | / | -13
CCOC(=O)c1c(N)sc(C(=O)OC)c1C | 1 | / | 17 | -3 | -8 | -14
CCCCCN(C(=O)CCC(=O)OC(C)C(=O)Nc1cccc(C#N)c1)c1c(N)n(CCCC)c(=O)[nH]c1=O (centres undefined) | 2 | -35 | 6 | / | / | 4
CC12CCC(=O)N1C(C(=O)Nc1ccccc1N1CCCCC1)CS2 (centres undefined) | 2 | 11 | 19 | / | / | 12
COc1ccc(NC2CCCN(C(=O)CSc3ccncc3)C2)cc1 (centres undefined) | 1 | 99* | 17 | 0 | / | 2
CC(Nc1nc(-c2ccc3c(c2)NC(=O)CO3)cs1)c1ccccc1 (centres undefined) | 2 | 98* | 14 | 5 | 1 | 5
Cc1ccc(N(CC(=O)NC(C)(C)C)C(=O)CCC(=O)Nc2ccccn2)cc1 | 0 | / | / | / | / | /
Nc1ccc(NC(=O)c2cccc(C(=O)Nc3ccc(N)cc3Cl)c2)c(Cl)c1 | 2 | 99* | 11 | 14 | / | -4
NC(=O)C1C(c2ccccc2)=C1c1ccccc1 | -2 | 97* | -7 | 15 | -6 | -3
CC(C)CCn1c(=S)[nH]c2ncccc2c1=O | 0 | / | -12 | 12 | -1 | /
SMILES | Rin1-Abl PPI inh | ALR inh | PREPL inh | SUMO HTRF inh | RBBP9 inh | UBC13 polyUb
COc1cccc(/C=N/c2oc(-c3ccccc3)cc2C#N)c1O | 2 | 86* | -4 | 10 | -4 | -4
COc1cc2c(cc1OC)CN(c1ccc([N+](=O)[O-])cc1Cl)CC2 | -2 | / | 23 | 1 | -3 | 7
Cc1c(N=Nc2c(-c3ccc([N+](=O)[O-])cc3)[nH]n(C(N)=S)c2=O)cccc1[N+](=O)[O-] | 3 | / | / | 69* | -6 | /
CCOC(=O)/C=C/C(=O)OCC(=O)N1CCN(C(=O)c2ccco2)CC1 | 1 | 23 | 0 | 14 | / | -5
Cc1ccc(NC(=O)CN(C)S(=O)(=O)c2cnc[nH]2)c(C)c1 | 3 | 0 | 17 | 19 | / | 2
Cc1ccc2nc(NC(=O)CSc3nncc(=O)n3N)sc2c1 | -1 | 99* | -11 | 28 | -5 | 11
Cc1nn(-c2nnc(C)c(=O)[nH]2)c(C)c1SCC(=O)Nc1ccc(C(C)C)cc1 | -2 | 98* | 1 | -5 | -8 | -14
Nc1ccc2c(c1)Nc1ccccc1CC2 | -3 | 99* | 14 | 0 | -6 | -2
O=c1c2cc(Br)ccc2[nH]c(=S)n1Cc1ccccn1 | 2 | 93* | 18 | 8 | -11 | 37
CCCN1CCc2nc(SCC(=O)Nc3ccc(C)c(Cl)c3)[nH]c(=O)c2C1 | -3 | 98* | 10 | 2 | / | 6
CC(=O)Nc1ccc(NC(=O)COC(=O)Cc2c[nH]c3ccccc23)cc1 | 2 | 83* | 2 | 0 | 3 | 13
Cc1ccc(/C=C/C(=O)c2ccccc2)cc1 | 0 | 97* | -2 | 16 | -4 | 0
Cc1ccc(S(=O)(=O)Nc2c(O)ccc3ccccc23)cc1 | 0 | 88* | 5 | / | / | -11
CC(C)(C)c1csc(NC(=O)c2ccccc2O)n1 | 0 | 81* | 12 | 19 | / | -5
CNC[C@@H]1Oc2ccc(NS(=O)(=O)c3ccc(OC)cc3)cc2CC(=O)N([C@H](C)CO)C[C@@H]1C | 5 | 0 | 11 | / | / | 12
Cc1cccnc1NC(=S)Nc1ncccc1C | -2 | 25 | -1 | 4 | -14 | 7
CC1CCc2c(nc3ncnn3c2N2CCN(c3ccccc3F)CC2)C1 (centres undefined) | -5 | -1 | 20 | 31 | / | -4
NC1=NC[C@@H](Cc2ccc(O)cc2)N1CCC12CC3CC(CC(C3)C1)C2 | 5 | 2 | 6 | / | / | 15
Cc1ccc(C2=N/C(=C\c3cccc(F)c3)C(=O)O2)cc1 | 1 | 3 | -8 | 14 | / | -6
COc1ccc(OCc2nnc3n2N=C(c2ccc(Br)cc2)CS3)cc1 | 1 | -6 | -23 | 12 | -7 | 14
CC(C)=NNc1nc(-c2ccc(N3C(=O)CCC3=O)cc2)cs1 | 3 | 99* | 20 | 14 | -7 | 1
CC(=O)Nc1cc(-c2ccccc2)ccc1O | 2 | 99* | -7 | 20 | -3 | -9
CCN(CCO)c1ccc(Nc2cc(-c3ccc(-c4ccccc4)cc3)ncn2)cc1 | -2 | / | / | / | / | /
CCn1c(=O)n(CC)c2cc(N3CCCC3)c(NC(=O)c3cc(Br)ccc3OC)cc21 | / | 11 | 27 | -1 | / | 10
Nc1ccc(-n2cc(-c3ccccc3)[nH]c2=S)cc1 | 4 | 91* | 6 | 19 | / | 0
CCOC(=O)c1c(SCC(=O)Nc2nc(C)cs2)nc(=O)[nH]c1C | 0 | 99* | -1 | / | / | 2
CCn1c(-c2cc3ccccc3cc2O)n[nH]c1=S | -4 | 99* | 6 | 29 | 0 | 10
COc1ccc(-c2cc(-c3ccccc3)n3ncnc3n2)cc1 | -3 | -2 | 11 | 53* | 0 | 10
